Measured values taken from ChEMBL document CHEMBL1158546, “Discovery of novel and potent leukotriene B4 receptor antagonists. Part 1” (J Med Chem, 2010).
Activity calls are given as the source filed them. The calls are words filed in the database; no cut-off is given here.

Assays:
Rattus norvegicus [1] = assay: Toxicity in rat assessed as effect on food consumption at 400 mg/kg, po qd treated for 14 days; type: organism-based; set-up: dose 400 mg/kg, route oral; settings: in vivo, 336 h
Method in brief: (§1)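 Male Han-Wistar rats (200-230 g), n = 4 per group, were given 40 or 400 (mg/kg)/day orally for 14 days in 2% Klucel LF/0.1% Tween-80 versus vehicle. Body weight was recorded at pretreatment and on days 1, 8 and 14, and food intake weekly. Clinical chemistry was sampled on day 5 and at necropsy. Organs were formalin-fixed and H&E stained. Data are given as mean ± SD and analysed by Bartlett's test.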

Rattus norvegicus [2] = assay: Hepatotoxicity in po dosed rat assessed as increase in total bilirubin level treated for 14 days measured; type: toxicity, organism-based; settings: in vivo, 336 h
Rattus norvegicus [3] = assay: Hepatotoxicity in rat assessed as increase in ALT level at 40 mg/kg, po qd after 15 days; type: toxicity, organism-based; set-up: dose 40 mg/kg, route oral; settings: in vivo, 360 h; method in brief: as §1
Rattus norvegicus [4] = assay: Toxicity in rat assessed as effect on body weight at 400 mg/kg, po qd treated for 14 days; type: organism-based; set-up: dose 400 mg/kg, route oral; settings: in vivo, 336 h; method in brief: as §1
[5] = biological target: T1, Leukotriene B4 receptor 2 (Homo sapiens, UniProt Q9NPC1); assay: Antagonist activity at FLAG-tagged human BLT2 receptor expressed in HEK293 cells assessed as inhibition of LTB4-stimulated calcium mobilization preincubated for 10 mins before LTB4 challenge; type: functional, cell-based
T1 sequence (Q9NPC1 whole entry): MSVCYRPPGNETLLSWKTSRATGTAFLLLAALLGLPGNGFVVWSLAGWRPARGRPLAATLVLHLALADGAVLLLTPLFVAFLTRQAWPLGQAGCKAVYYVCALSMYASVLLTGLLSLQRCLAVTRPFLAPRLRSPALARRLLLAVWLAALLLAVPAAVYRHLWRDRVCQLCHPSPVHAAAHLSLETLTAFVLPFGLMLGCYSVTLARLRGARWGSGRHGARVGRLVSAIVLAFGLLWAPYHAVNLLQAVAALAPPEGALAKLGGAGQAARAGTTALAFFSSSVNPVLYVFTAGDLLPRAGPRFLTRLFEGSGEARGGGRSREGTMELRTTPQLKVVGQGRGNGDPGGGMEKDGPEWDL

[6] = Half life in Sprague-Dawley rat at 10 mg/kg, po; type: ADME, organism-based; set-up: dose 10 mg/kg, route oral; settings: in vivo
Method in brief: (§2)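 Rat single-dose PK, n = 3, with oral dosing at 10 mg/kg and intravenous dosing at 2.5 or 5 mg/kg.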

Neutrophil = assay: Inhibition of LTB4-stimulated human neutrophils migration after 30 mins by using CyQuant GR fluorescent dye; type: functional, cell-based; settings: Homo sapiens, Neutrophil, 0.5 h; read-out: IC50
Method in brief: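 Human blood neutrophils (95-97% pure, isolated over Lympholyte-poly) at 5 × 10^6 cells/mL were preincubated with compound (3 × 10^-12 to 1 × 10^-6 M final) for 30 min at 37 C. Migration toward 100 ng/mL LTB4 across a polycarbonate membrane ran 90 min at 37 C. Migrated cells were lysed with CyQuant GR and read at 480/520 nm. IC50 was taken from a sigmoidal fit of % inhibition.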

Cytochrome P450 3A4 = Cytochrome P450 3A4 (Homo sapiens, UniProt P08684); assay: Inhibition of CYP3A4 fluorescence method; type: ADME
Method in brief: (§3)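 High-throughput CYP panel covering 1A2, 2D6, 2C9, 2C19 and 3A4, using fluorogenic substrates. IC50 was determined in μM.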

Cytochrome P450 2C9 = Cytochrome P450 2C9 (Homo sapiens, UniProt P11712); assay: Inhibition of CYP2C9 fluorescence method; type: ADME
[7] = biological target: T2, Leukotriene B4 receptor 1 (Homo sapiens, UniProt Q15722); assay: Antagonist activity at FLAG-tagged human BLT1 receptor expressed in HEK293 cells assessed as inhibition of LTB4-stimulated calcium mobilization preincubated for 10 mins before LTB4 challenge; type: functional, cell-based
Rattus norvegicus [8] = assay: Hepatotoxicity in rat assessed as increase in ALT level at 400 mg/kg, po qd treated for 14 days measured after 5 days relative to control; settings: in vivo, 120 h
Rattus norvegicus [9] = assay: Toxicity in rat assessed as alkaline phosphatase level at 400 mg/kg, po qd treated for 14 days; type: organism-based; set-up: dose 400 mg/kg, route oral; settings: in vivo, 336 h; method in brief: as §1
[10] = Tmax in Sprague-Dawley rat at 10 mg/kg, po; type: ADME, organism-based; set-up: dose 10 mg/kg, route oral; settings: in vivo; method in brief: as §2
Cytochrome P450 2D6 = Cytochrome P450 2D6 (Homo sapiens, UniProt P10635); assay: Inhibition of CYP2D6 fluorescence method; type: ADME; method in brief: as §3
Rattus norvegicus [11] = assay: Toxicity in rat assessed as alkaline phosphatase level at 40 mg/kg, po qd treated for 14 days; type: organism-based; set-up: dose 40 mg/kg, route oral; settings: in vivo, 336 h; method in brief: as §1
[12] = biological target: T2, Leukotriene B4 receptor 1; assay: Antagonist activity at BLT1 receptor expressed in human HL60 cells assessed as inhibition of LTB4-stimulated calcium flux after 30 mins; type: functional, cell-based, HL-60; settings: read-out: IC50
Method in brief: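 HL-60 cells grown in RPMI-1640 with 20% FBS were plated at 2.0 × 10^5 cells/ml with 1 μM retinoic acid. They were dye-loaded in HBSS/20 mM HEPES/5 mM probenecid (0.05% BSA in the replacement buffer) for 1 h at 37 C. Compound (5 × 10^-11 to 3 × 10^-6 M final) was added for 30 min at room temperature, then 0.5 μM LTB4. Fluorescence was read every 1.5 s for 100 s and peak increase scored as % inhibition versus DMSO control.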

Cytochrome P450 2C19 = Cytochrome P450 2C19 (Homo sapiens, UniProt P33261); assay: Inhibition of CYP2C19 fluorescence method; type: ADME
Method in brief: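 Cytochrome P450 high-throughput panel (1A2, 2D6, 2C9, 2C19, 3A4) using fluorogenic substrates; IC50 reported.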

Rattus norvegicus [13] = assay: Hepatotoxicity in rat assessed as increase in ALT level at 400 mg/kg, po qd treated after 15 days; type: toxicity, organism-based; set-up: dose 400 mg/kg, route oral; settings: in vivo, 360 h; method in brief: as §1
Rattus norvegicus [14] = assay: Hepatotoxicity in rat assessed as increase in ALT level at 400 mg/kg, po qd treated after 5 days; type: toxicity, organism-based; set-up: dose 400 mg/kg, route oral; settings: in vivo, 120 h; method in brief: as §1
[15] = Half life in Sprague-Dawley rat at 5 mg/kg, iv; type: ADME, organism-based; set-up: dose 5 mg/kg, route intravenous; settings: in vivo; method in brief: as §2
Rattus norvegicus [16] = assay: Toxicity in rat assessed as aspartate aminotransferase level at 400 mg/kg, po qd treated for 14 days; type: organism-based; set-up: dose 400 mg/kg, route oral; settings: in vivo, 336 h; method in brief: as §1
Cynomolgus monkey = assay: Antiinflammatory activity against ascaris suum antigen-evoked increase in neutrophils at bronchoalveolar lavage in cynomolgus monkey at 10 mg/kg, po after 1 hr treated before LTB4 challenge; type: functional, organism-based; set-up: dose 10 mg/kg; settings: Macaca fascicularis, in the assay text read “before Ascaris suum antigen challenge” for “before LTB4 challenge”
Method in brief: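 Male cynomolgus monkeys (4-10 kg) naturally hypersensitive to Ascaris suum had baseline BAL 24 h before challenge. They were dosed orally with 10 mg/kg in 15% Labrasol in PEG. One hour later, under ketamine/xylazine, they received antigen aerosol for 90 s by endotracheal tube. BAL neutrophil percentage came from 300-cell LeukoStat differentials, with hemocytometer totals. Analysis by two-way ANOVA/Bonferroni; 3-21 animals per group.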

[17] = Volume of distribution at steady state in Sprague-Dawley rat at 5 mg/kg, iv; type: ADME, organism-based; set-up: dose 5 mg/kg, route intravenous; settings: in vivo, read-out: Vdss; method in brief: as §2
[18] = Oral bioavailability in Sprague-Dawley rat at 10 mg/kg, po; type: ADME, organism-based; settings: in vivo; method in brief: as §2
Rattus norvegicus [19] = assay: Hepatotoxicity in rat assessed as increase in ALT level at 40 mg/kg, po qd after 5 days; type: toxicity, organism-based; set-up: dose 40 mg/kg, route oral; settings: in vivo, 120 h; method in brief: as §1
[20] = Clearance in Sprague-Dawley rat at 5 mg/kg, iv; type: ADME, organism-based; set-up: dose 5 mg/kg, route intravenous; settings: in vivo; method in brief: as §2

T2 sequence (Q15722 whole entry): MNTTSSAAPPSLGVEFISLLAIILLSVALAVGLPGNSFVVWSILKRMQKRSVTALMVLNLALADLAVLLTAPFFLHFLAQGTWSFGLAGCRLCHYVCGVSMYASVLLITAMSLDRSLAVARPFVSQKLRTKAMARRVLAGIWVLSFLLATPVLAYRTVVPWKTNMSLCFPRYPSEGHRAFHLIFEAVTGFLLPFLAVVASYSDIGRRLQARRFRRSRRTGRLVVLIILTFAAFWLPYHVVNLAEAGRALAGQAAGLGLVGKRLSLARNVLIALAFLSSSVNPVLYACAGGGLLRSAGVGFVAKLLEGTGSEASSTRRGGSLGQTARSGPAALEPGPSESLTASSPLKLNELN
Chain of Cytochrome P450 2D6 (P10635 whole entry): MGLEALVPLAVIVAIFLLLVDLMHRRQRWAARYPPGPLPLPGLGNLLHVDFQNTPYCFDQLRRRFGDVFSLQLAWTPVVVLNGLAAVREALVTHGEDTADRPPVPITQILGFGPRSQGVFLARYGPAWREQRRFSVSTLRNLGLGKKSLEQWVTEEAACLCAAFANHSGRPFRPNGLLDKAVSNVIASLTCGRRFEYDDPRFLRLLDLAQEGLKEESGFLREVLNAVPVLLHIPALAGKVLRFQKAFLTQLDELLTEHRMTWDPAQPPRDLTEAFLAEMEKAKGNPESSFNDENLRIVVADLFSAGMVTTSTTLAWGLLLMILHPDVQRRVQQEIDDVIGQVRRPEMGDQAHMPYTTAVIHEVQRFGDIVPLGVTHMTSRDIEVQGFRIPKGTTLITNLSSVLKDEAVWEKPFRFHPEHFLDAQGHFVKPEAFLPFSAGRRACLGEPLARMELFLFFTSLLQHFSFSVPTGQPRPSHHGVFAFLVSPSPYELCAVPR
Chain of Cytochrome P450 2C19 (P33261 whole entry): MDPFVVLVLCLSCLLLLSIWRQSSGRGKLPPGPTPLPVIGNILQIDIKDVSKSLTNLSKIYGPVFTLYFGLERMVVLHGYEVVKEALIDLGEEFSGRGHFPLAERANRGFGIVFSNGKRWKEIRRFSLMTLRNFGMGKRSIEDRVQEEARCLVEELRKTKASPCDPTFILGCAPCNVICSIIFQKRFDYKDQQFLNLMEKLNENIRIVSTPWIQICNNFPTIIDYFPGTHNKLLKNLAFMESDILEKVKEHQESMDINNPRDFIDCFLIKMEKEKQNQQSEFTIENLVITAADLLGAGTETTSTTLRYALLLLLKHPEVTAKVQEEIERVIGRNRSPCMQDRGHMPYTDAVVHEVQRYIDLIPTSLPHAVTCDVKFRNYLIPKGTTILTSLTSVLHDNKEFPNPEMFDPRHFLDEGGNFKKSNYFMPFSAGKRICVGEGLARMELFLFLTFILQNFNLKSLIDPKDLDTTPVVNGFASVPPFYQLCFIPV
Chain of Cytochrome P450 3A4 (P08684 whole entry): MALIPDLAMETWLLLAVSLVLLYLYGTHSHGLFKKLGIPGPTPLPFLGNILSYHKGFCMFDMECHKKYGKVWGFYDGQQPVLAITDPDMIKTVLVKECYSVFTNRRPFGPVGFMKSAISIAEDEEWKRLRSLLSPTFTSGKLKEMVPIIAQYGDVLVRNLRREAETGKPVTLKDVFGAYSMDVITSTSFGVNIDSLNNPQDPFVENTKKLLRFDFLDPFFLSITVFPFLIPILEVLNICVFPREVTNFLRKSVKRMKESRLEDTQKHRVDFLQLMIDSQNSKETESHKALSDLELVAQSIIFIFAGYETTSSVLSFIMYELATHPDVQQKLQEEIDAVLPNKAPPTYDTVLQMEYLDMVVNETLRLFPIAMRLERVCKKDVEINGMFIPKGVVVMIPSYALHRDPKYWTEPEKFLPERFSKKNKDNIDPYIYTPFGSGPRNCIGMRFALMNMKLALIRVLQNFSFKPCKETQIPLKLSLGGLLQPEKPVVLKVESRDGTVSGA
Chain of Cytochrome P450 2C9 (P11712 whole entry): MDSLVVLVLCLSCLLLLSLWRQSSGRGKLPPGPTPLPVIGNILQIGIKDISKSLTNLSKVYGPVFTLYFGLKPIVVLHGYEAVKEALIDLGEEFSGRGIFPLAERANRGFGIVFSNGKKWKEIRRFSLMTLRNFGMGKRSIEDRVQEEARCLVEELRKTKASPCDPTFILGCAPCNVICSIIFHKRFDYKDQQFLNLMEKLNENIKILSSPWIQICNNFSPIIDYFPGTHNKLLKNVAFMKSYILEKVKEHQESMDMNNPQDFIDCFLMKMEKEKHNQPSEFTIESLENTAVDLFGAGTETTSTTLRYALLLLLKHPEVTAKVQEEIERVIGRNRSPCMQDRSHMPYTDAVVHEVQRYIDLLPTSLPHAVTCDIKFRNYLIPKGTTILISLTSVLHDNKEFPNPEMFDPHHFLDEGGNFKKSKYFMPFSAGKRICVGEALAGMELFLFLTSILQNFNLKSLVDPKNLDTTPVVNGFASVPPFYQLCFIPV

Row | Structure (SMILES) | Activity (Rattus norvegicus [1]) | Activity (Rattus norvegicus [2]) | Activity (Rattus norvegicus [3]) | Activity (Rattus norvegicus [4]) | IC50 [5] | half-life [6] | IC50 (Neutrophil) | IC50 (Cytochrome P450 3A4) | IC50 (Cytochrome P450 2C9) | IC50 [7] | Activity (Rattus norvegicus [8]) | Activity (Rattus norvegicus [9]) | Tmax [10] | IC50 (Cytochrome P450 2D6) | Activity (Rattus norvegicus [11]) | IC50 [12] | IC50 (Cytochrome P450 2C19) | Activity (Rattus norvegicus [13]) | Activity (Rattus norvegicus [14]) | half-life [15] | other results
1 | O=C(O)CCCOc1cccc(CCCCCCOc2cc(-c3ccsc3)cc(-c3ccc4c(c3)OCO4)c2)c1CCC(=O)O | Non-toxic | Toxic | 38 IU/L | Non-toxic | 164 nM | 2.7 h | 0.1 nM | > 7500 nM | 3900 nM | 114 nM | 29% | Non-toxic | 3 h | > 7500 nM | Non-toxic | 0.44 nM | > 7500 nM | 125 IU/L | 58 IU/L | 2.1 h | Activity (Rattus norvegicus [16]): Non-toxic; Activity (Cynomolgus monkey): Active; Vd [17]: 0.22 L/kg; bioavailability [18]: 70%; Activity (Rattus norvegicus [19]): 40 IU/L; clearance [20]: 5.47 mL/min/kg
2 | O=C(O)CCCOc1cccc(CCCCCCOc2cc(-c3cccc(F)c3)cc(-c3ccc4c(c3)OCO4)c2)c1CCC(=O)O | Non-toxic | Toxic | 35 IU/L | Non-toxic | 194 nM | 3.1 h | 3.68 nM | > 7500 nM | > 25000 nM | 129 nM | 53% | Non-toxic | 5 h | > 7500 nM | Non-toxic | 1.19 nM | > 7500 nM | 121 IU/L | 69 IU/L | 2.4 h | Activity (Rattus norvegicus [16]): Non-toxic; Activity (Cynomolgus monkey): Active; Vd [17]: 0.98 L/kg; bioavailability [18]: 88%; Activity (Rattus norvegicus [19]): 40 IU/L; clearance [20]: 11.6 mL/min/kg
